# Experimental data as given in paper PMC3279955 (ACS chemical neuroscience, 2012).
# pIC50: −log10 of the molar value.
# How the values were obtained:
# [1] = system: primary immature cortical neurons; test: Oxidative stress; type: cell-based
# How it was run: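 Primary cortical neurons were exposed to test compound (20 μM) with or without homocysteic acid (HCA, 5 mM), which depletes glutathione. Survival was read by MTT assay after 48 h and expressed as percent of the no-inhibitor control, mean ± SEM. Live/dead staining with calcein AM and ethidium homodimer was done in parallel.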
# [2] = system: human SMA patient fibroblasts; details: commercially available GSK-3 inhibitors; cited from earlier work
# [3] = system: human SMA patient fibroblasts; test: SMN protein level in SMA patient fibroblasts by western blot; type: cell-based; details: 72 h
# How it was run: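 Fibroblasts from SMA patients were exposed to test compound (20, 25 or 30 μM) or DMSO vehicle for 72 h. SMN protein was assessed by Western blot and quantified from three separate experiments.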
# Δ7 SMA KO mouse [4] = test: Δ7 SMA KO neonatal mouse model: survival, body weight, tolerability; type: in vivo
# Δ7 SMA KO mouse [5] = test: Δ7 SMA KO mouse model: negative geotaxis test; type: in vivo; details: 75 mg/kg once a day
# PKCβ2 = PKCβ2 (Homo sapiens, UniProt P05771); test: Kinase inhibition assay; type: biochemical
# Δ7 SMA KO mouse [6] = test: Δ7 SMA KO mouse model: tube test; type: in vivo; details: 75 mg/kg once a day; postnatal day 6, 8, 10 and 12
# GSK-3 = GSK-3 inhibition in the presence of 10 µM ATP; type: biochemical; details: read-out: GSK-3 IC50; tested in the presence of 10 µM ATP
# Chain of PKCβ2 (P05771 1-673 isoform P05771-2): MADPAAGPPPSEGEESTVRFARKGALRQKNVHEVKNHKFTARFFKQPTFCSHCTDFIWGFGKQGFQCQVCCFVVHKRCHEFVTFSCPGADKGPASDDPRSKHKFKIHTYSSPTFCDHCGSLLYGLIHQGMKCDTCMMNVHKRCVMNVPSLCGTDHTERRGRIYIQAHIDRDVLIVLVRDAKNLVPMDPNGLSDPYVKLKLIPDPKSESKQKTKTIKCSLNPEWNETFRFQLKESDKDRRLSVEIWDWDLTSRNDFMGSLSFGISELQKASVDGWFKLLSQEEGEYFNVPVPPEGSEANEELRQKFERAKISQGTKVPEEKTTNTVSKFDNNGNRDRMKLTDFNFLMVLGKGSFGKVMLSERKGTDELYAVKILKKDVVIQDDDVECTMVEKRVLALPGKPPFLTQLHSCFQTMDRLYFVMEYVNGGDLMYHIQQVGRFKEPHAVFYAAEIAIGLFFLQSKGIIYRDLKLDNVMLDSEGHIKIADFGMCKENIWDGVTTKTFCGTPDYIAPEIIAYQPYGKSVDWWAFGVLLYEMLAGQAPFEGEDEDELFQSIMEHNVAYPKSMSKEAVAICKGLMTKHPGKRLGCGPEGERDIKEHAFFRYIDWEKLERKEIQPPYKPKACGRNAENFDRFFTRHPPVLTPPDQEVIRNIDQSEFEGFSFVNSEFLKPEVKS
molecule,measurement,setting,value
"COc1ccc(CNC(=O)Nc2ncc([N+](=O)[O-])s2)cc1 [AR-A014418, reference compound]",protection in the HCA oxidative stress model,"[1]; HCA 5 mM, MTT assay",provided some protection
same,elevation of SMN levels in vitro,[2],shown to elevate SMN levels in vitro
O=C1Cc2c([nH]c3ccc([N+](=O)[O-])cc23)-c2ccccc2N1 [alsterpaullone],elevation of SMN levels in vitro,[2],shown to elevate SMN levels in vitro
"Cn1cc(C2=C(c3coc4ccccc34)C(=O)NC2=O)c2cc(Br)ccc21 [BIP-135, 3-(5-bromo-1-methyl-1H-indol-3-yl)-4-(benzofuran-3-yl)pyrrole-2,5-dione]",increase in SMN levels compared to vehicle treated cells,"[3]; 25 µM, western blot",7 fold
same,toxicity in SMA patient fibroblasts (bell-shaped dose-response),[3]; higher concentrations,some toxicity at higher concentrations
same,protection of HCA-treated cortical neurons (survival),"[1]; 20 µM, HCA 5 mM, MTT assay, HCA alone approximately 25 percent survival",about 80%
same,protection in the HCA oxidative stress model,"[1]; HCA 5 mM, MTT assay",able to protect at a lower concentration
same,toxicity to neurons exposed to compound alone,[1]; absence of HCA,No significant toxicity
same,tolerability / toxicity in SMA KO animals,"Δ7 SMA KO mouse [4]; 75 mg/kg IP, 100% DMSO as vehicle",did not appear to be toxic and was well-tolerated
same,effect on SMA KO body weight versus vehicle,"Δ7 SMA KO mouse [4]; 75 mg/kg once a day, p = 0.0435, after around P6",showed an improvement in body weight
same,overall motor function (geotaxis and tube test),Δ7 SMA KO mouse [5],did not improve the overall motor function
same,percent of KO mice that completed the geotaxis test,"Δ7 SMA KO mouse [5]; P12, p = 0.0315",more KO animals treated with BIP-135 completed the geotaxis test
same,latency to complete the negative geotaxis test,Δ7 SMA KO mouse [5]; p = 0.0683,no significant treatment effects
same,pIC50,PKCβ2,6.66
same,"tube test parameters (time hanging, number of pulls, hind-limb strength score, tube test score)",Δ7 SMA KO mouse [6],no significant treatment effect
CHIR98014,elevation of SMN levels in vitro,[2],shown to elevate SMN levels in vitro
